Experimental data published in ChEMBL document CHEMBL4330063, “New naphthopyran analogues of LY290181 as potential tumor vascular-disrupting agents” (Eur J Med Chem, 2019).
The source made the active and inactive calls. No cut-off for these calls is given here.

What was measured:
518A2 [1] = assay: Antiproliferative activity against human 518A2 cells after 72 hrs by MTT assay; format: functional, cell-based; details: for IC50: 518A2, 72 h
Method in brief: (§1)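 MTT read-out after 72 h of continuous exposure. Viability is expressed as percentage of viable cells relative to untreated controls. IC50 comes from dose-response curves. Values are means±SD of four independent experiments (two for some entries). DMSO was below 1%, with vehicle controls at equal DMSO. Precipitation was excluded spectrometrically and microscopically.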

HT-29 [2] = assay: Antiproliferative activity against human HT-29 cells after 72 hrs by MTT assay; format: functional, cell-based; details: HT-29, 72 h; method in brief: as §1
A2780 = assay: Antiproliferative activity against human A2780 cells after 72 hrs by SRB assay; format: functional, cell-based; details: A2780, 72 h
Method in brief: (§2)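 Ovarian A2780 and cisplatin-resistant A2780cis cells were exposed for 72 h and stained with SRB. IC50 comes from dose-response curves, as means±SD of three independent experiments. Final DMSO was below 1%, with matched vehicle controls.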

[3] = Antiproliferative activity against human A2780cis cells after 72 hrs by SRB assay; format: functional, cell-based; method in brief: as §2
DLD-1 = assay: Antiproliferative activity against human DLD1 cells after 72 hrs by MTT assay; format: functional, cell-based; details: DLD-1, 72 h; method in brief: as §1
EA.hy 926 = assay: Antiproliferative activity against human EAhy926 cells after 72 hrs by MTT assay; format: functional, cell-based; details: EA.hy 926, 72 h; method in brief: as §1
PANC-1 = assay: Antiproliferative activity against human PANC1 cells after 72 hrs by MTT assay; format: functional, cell-based; details: PANC-1, 72 h; method in brief: as §1
HCT-116 = assay: Antiproliferative activity against human HCT116 cells after 72 hrs by MTT assay; format: functional, cell-based; details: HCT-116, 72 h; method in brief: as §1
[4] = Antiproliferative activity against human KB-V1/Vbl cells after 72 hrs by MTT assay; format: functional, cell-based; method in brief: as §1
[5] = Antiproliferative activity against human MCF7/Topo cells after 72 hrs by MTT assay; format: functional, cell-based; method in brief: as §1
HT-29 [6] = assay: Cell cycle arrest in human HT-29 cells assessed as accumulation of cells at sub G1 phase at 100 nM after 24 hrs by propidium iodide staining-based flow cytometric analysis (reference value: 1.2 +/- 0.3%); format: functional
HT-29 [7] = assay: Cell cycle arrest in human HT-29 cells assessed as accumulation of cells at sub G1 phase at 250 nM after 24 hrs by propidium iodide staining-based flow cytometric analysis (reference value: 1.2 +/- 0.3%); format: functional
HT-29 [8] = assay: Cell cycle arrest in human HT-29 cells assessed as accumulation of cells at sub G1 phase at 350 nM after 24 hrs by propidium iodide staining-based flow cytometric analysis (reference value: 1.2 +/- 0.3%); format: functional
HT-29 [9] = assay: Cell cycle arrest in human HT-29 cells assessed as accumulation of cells at G1 phase at 100 nM after 24 hrs by propidium iodide staining-based flow cytometric analysis (reference value: 75.1 +/- 1.1%); format: functional
HT-29 [10] = assay: Cell cycle arrest in human HT-29 cells assessed as accumulation of cells at G1 phase at 250 nM after 24 hrs by propidium iodide staining-based flow cytometric analysis (reference value: 75.1 +/- 1.1%); format: functional
HT-29 [11] = assay: Cell cycle arrest in human HT-29 cells assessed as accumulation of cells at G1 phase at 350 nM after 24 hrs by propidium iodide staining-based flow cytometric analysis (reference value: 75.1 +/- 1.1%); format: functional
HT-29 [12] = assay: Cell cycle arrest in human HT-29 cells assessed as accumulation of cells at S phase at 100 nM after 24 hrs by propidium iodide staining-based flow cytometric analysis (reference value: 12.3 +/- 0.4%); format: functional
HT-29 [13] = assay: Cell cycle arrest in human HT-29 cells assessed as accumulation of cells at S phase at 250 nM after 24 hrs by propidium iodide staining-based flow cytometric analysis (reference value: 12.3 +/- 0.4%); format: functional
HT-29 [14] = assay: Cell cycle arrest in human HT-29 cells assessed as accumulation of cells at S phase at 350 nM after 24 hrs by propidium iodide staining-based flow cytometric analysis (reference value: 12.3 +/- 0.4%); format: functional
HT-29 [15] = assay: Cell cycle arrest in human HT-29 cells assessed as accumulation of cells at G2/M phase at 100 nM after 24 hrs by propidium iodide staining-based flow cytometric analysis (reference value: 11.4 +/- 1.4%); format: functional
HT-29 [16] = assay: Cell cycle arrest in human HT-29 cells assessed as accumulation of cells at G2/M phase at 250 nM after 24 hrs by propidium iodide staining-based flow cytometric analysis (reference value: 11.4 +/- 1.4%); format: functional
HT-29 [17] = assay: Cell cycle arrest in human HT-29 cells assessed as accumulation of cells at G2/M phase at 350 nM after 24 hrs by propidium iodide staining-based flow cytometric analysis (reference value: 11.4 +/- 1.4%); format: functional
Chorioallantoic membrane [18] = assay: Antiangiogenic activity in Leghorn chicken embryo chorioallantoic membrane assessed as disruption of smaller blood vessels at 5 nmol after 6 hrs by light microscopic analysis; format: functional, tissue-based; details: Gallus gallus
Method in brief: (§3)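 Fertilized chicken eggs, CAM assay. Compound was applied topically into a small silicon foil ring placed on the CAM. The membrane and its extraembryonal blood vessels were monitored over 24 h, with observations at 6 h and 24 h post application.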

Chorioallantoic membrane [19] = assay: Antiangiogenic activity in Leghorn chicken embryo chorioallantoic membrane assessed as induction of hemorrhages at 5 nmol after 6 hrs by light microscopic analysis; format: functional, tissue-based; details: Gallus gallus; method in brief: as §3
Chorioallantoic membrane [20] = assay: Antiangiogenic activity in Leghorn chicken embryo chorioallantoic membrane assessed as induction of hemorrhages at 5 nmol after 24 hrs by light microscopic analysis; format: functional, tissue-based; details: Gallus gallus; method in brief: as §3
Chorioallantoic membrane [21] = assay: Antiangiogenic activity in Leghorn chicken embryo chorioallantoic membrane assessed as reduction in diameter of main blood vessel at 5 nmol after 24 hrs by light microscopic analysis; format: functional, tissue-based; details: Gallus gallus; method in brief: as §3
Chorioallantoic membrane [22] = assay: Antiangiogenic activity in Leghorn chicken embryo chorioallantoic membrane assessed as reduction in blood vessel area at 5 nmol after 6 hrs by light microscopic analysis relative to control; format: functional, tissue-based; design: scale not given: the % may be the effect or the level left; details: Gallus gallus
Method in brief: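 The CAM assay was run with topical application into a silicon foil ring atop the CAM of fertilized chicken eggs. Area covered by blood vessels was quantified by fractal analysis relative to control.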

Chorioallantoic membrane [23] = assay: Antiangiogenic activity in Leghorn chicken embryo chorioallantoic membrane assessed as effect on blood vessel length at 5 nmol after 6 hrs by light microscopic analysis; format: functional, tissue-based; details: Gallus gallus; method in brief: as §3
518A2 [24] = assay: Induction of apoptosis in human 518A2 cells assessed as accumulation at subG1 phase; format: functional, cell-based
518A2 [25] = assay: Induction of cell cycle arrest in human 518A2 cells; format: functional, cell-based
HT-29 [26] = assay: Cell cycle arrest in human HT-29 cells assessed as accumulation of cells at G2/M phase after 24 hrs by propidium iodide staining-based flow cytometric analysis; format: functional
Chorioallantoic membrane [27] = assay: Antiangiogenic activity in Leghorn chicken embryo chorioallantoic membrane assessed as disruption of smaller blood vessels at 5 nmol after 24 hrs by light microscopic analysis; format: functional, tissue-based; details: Gallus gallus; method in brief: as §3

CSc1ccc(C2C(C#N)=C(N)Oc3c2cc(Cl)c2ccccc32)cc1 (stereo unspecified)
Activity (518A2 [1]): Dose-dependent effect
IC50 (518A2 [1]): 1.35 µM
IC50 (HT-29 [2]): 1.54 µM
IC50 (A2780): 1.07 µM
IC50 [3]: 1.29 µM

N#CC1=C(N)Oc2c(cc(Cl)c3ccccc23)C1c1cc(F)cc(F)c1 (stereo unspecified)
Activity (518A2 [1]): Dose-dependent effect
IC50 (518A2 [1]): 0.0241 µM
IC50 (HT-29 [2]): 0.102 µM
IC50 (A2780): 0.104 µM
IC50 [3]: 0.155 µM
IC50 (DLD-1): 0.0984 µM
IC50 (EA.hy 926): 0.0678 µM
IC50 (PANC-1): 0.0927 µM
IC50 (HCT-116): 0.091 µM
IC50 [4]: 0.092 µM
IC50 [5]: 0.0798 µM
Activity (HT-29 [6]): 3.3%
Activity (HT-29 [7]): 4.5%
Activity (HT-29 [8]): 3.5%
Activity (HT-29 [9]): 52%
Activity (HT-29 [10]): 3%
Activity (HT-29 [11]): 1.6%
Activity (HT-29 [12]): 19.6%
Activity (HT-29 [13]): 2.3%
Activity (HT-29 [14]): 2.2%
Activity (HT-29 [15]): 25%
Activity (HT-29 [16]): 90.3%
Activity (HT-29 [17]): 90.3%
Activity (Chorioallantoic membrane [18]): Active
Activity (Chorioallantoic membrane [19]): Active
Activity (Chorioallantoic membrane [20]): inactive
Activity (Chorioallantoic membrane [21]): Active
Activity (Chorioallantoic membrane [22]): inactive
Activity (Chorioallantoic membrane [23]): inactive
Activity (518A2 [24]): Active
Activity (518A2 [25]): inactive
Activity (HT-29 [26]): Dose-dependent effect
Activity (Chorioallantoic membrane [27]): inactive

N#CC1=C(N)Oc2c(ccc3ccccc23)C1c1ccc(C#N)cc1 (stereo unspecified)
Activity (518A2 [1]): Dose-dependent effect
IC50 (518A2 [1]): 0.939 µM
IC50 (HT-29 [2]): 1.23 µM
IC50 (A2780): 0.759 µM
IC50 [3]: 0.774 µM

N#CC1=C(N)Oc2c(cc(Cl)c3ccccc23)C1c1ccc(C#N)cc1 (stereo unspecified)
Activity (518A2 [1]): Dose-dependent effect
IC50 (518A2 [1]): 0.753 µM
IC50 (HT-29 [2]): 1.59 µM
IC50 (A2780): 1.44 µM
IC50 [3]: 1.41 µM

COc1c(Br)cc(C2C(C#N)=C(N)Oc3c2cc(Cl)c2ccccc32)cc1Br (stereo unspecified)
Activity (518A2 [1]): Dose-dependent effect
IC50 (518A2 [1]): 0.144 µM
IC50 (HT-29 [2]): 0.188 µM
IC50 (A2780): 0.16 µM
IC50 [3]: 0.168 µM

CSc1ccc(C2C(C#N)=C(N)Oc3c2ccc2ccccc32)cc1 (stereo unspecified)
Activity (518A2 [1]): Dose-dependent effect
IC50 (518A2 [1]): 1.98 µM
IC50 (HT-29 [2]): 1.1 µM
IC50 (A2780): 0.363 µM
IC50 [3]: 0.43 µM

N#CC1=C(N)Oc2c(cc(Cl)c3ccccc23)C1c1cccc([N+](=O)[O-])c1 (stereo unspecified)
Activity (518A2 [1]): Dose-dependent effect
IC50 (518A2 [1]): 0.225 µM
IC50 (HT-29 [2]): 0.209 µM
IC50 (A2780): 0.0611 µM
IC50 [3]: 0.046 µM
IC50 (DLD-1): 0.0223 µM
IC50 (EA.hy 926): 0.0908 µM
IC50 (PANC-1): 0.0659 µM
IC50 (HCT-116): 0.112 µM
IC50 [4]: 0.0733 µM
IC50 [5]: 0.0885 µM
Activity (HT-29 [6]): 2%
Activity (HT-29 [7]): 17.6%
Activity (HT-29 [8]): 6.6%
Activity (HT-29 [9]): 55.8%
Activity (HT-29 [10]): 53.5%
Activity (HT-29 [11]): 14.8%
Activity (HT-29 [12]): 23.6%
Activity (HT-29 [13]): 11.3%
Activity (HT-29 [14]): 5.2%
Activity (HT-29 [15]): 18.6%
Activity (HT-29 [16]): 17.7%
Activity (HT-29 [17]): 73.5%
Activity (Chorioallantoic membrane [18]): Active
Activity (Chorioallantoic membrane [19]): Active
Activity (Chorioallantoic membrane [20]): inactive
Activity (Chorioallantoic membrane [21]): Active
Activity (Chorioallantoic membrane [22]): 74%
Activity (Chorioallantoic membrane [23]): inactive
Activity (518A2 [24]): Active
Activity (518A2 [25]): inactive
Activity (HT-29 [26]): Dose-dependent effect
Activity (Chorioallantoic membrane [27]): inactive
